Screening results from PubChem.
The sample as a whole holds a higher share of hits than the screen did.
RORa inhibitor: inhibitors of orphan receptor RORA, primary screen, cell-based, luminescence; CHO-K1 Gal4-RORA LBD luciferase reporter; inhibition, % at 10 µM; 65,000 tested, 0.43% active; AID 561, 2006;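 active = inhibition above the mean of all tested compounds plus 3 SD, cut at about 52% in these data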
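Material: transiently transfected CHO-K1 cells, Gal4-DBD/human RORA-LBD fusion plus 5xGal4-luciferase reporter; doses: single concentration per compound, 10 µM final; incubation: 20 h at 37 °C; detection: luminescence from basal luciferase reporter expression; read-out: % inhibition of basal luciferase versus +RORA/-RORA DMSO controls; replication: tested once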
Hits are given with their value; – = inactive.

SMILES | RORa inhibitor
Cc1ccc2c(c1)nnn2C1CCN(S(=O)(=O)c2ccc(C(=O)N3C(C)CCCC3C)cc2)CC1 (stereo unspecified) | 63
COc1ccc(S(=O)(=O)NCc2ccco2)cc1-c1nnc2c3ccccc3c(C)nn12 | –
CC(C)Cn1cc(C(=O)NCc2cccs2)c2c3ccccc3n(C)c2c1=O | –
CCCCn1c(SCC(=O)Nc2cc(NC(=O)c3ccco3)ccc2C)nc2ccccc2c1=O | –
O=S(=O)(NCc1ccc(Cl)cc1)c1cnc[nH]1 | –
CC(C)n1c(=S)[nH]c2c1c(=O)[nH]c(=O)n2C | –
O=C(CSCCO)Nc1cc(C(F)(F)F)ccc1Cl | –
CCOC(=O)c1c(N)sc2c1CCC1C(=O)N(C3CCCCC3)C(=O)C21 (stereo unspecified) | –
O=C1Nc2ccccc2OC1CC(=O)N1CCCC1 (stereo unspecified) | –
CCOc1ccccc1OCC(=O)Nc1ccc(S(=O)(=O)N(C)C)cc1 | –
COc1ccccc1CNC(=O)C(C)NS(=O)(=O)c1ccc(C)cc1 (stereo unspecified) | –
O=C(/C=C\Nc1ccccn1)c1ccc(Cl)cc1 | 63.8
CC1(C)N=C(c2ccc(Cl)cc2Cl)C(=O)N1 | –
O=C(c1cc(-c2cccs2)on1)N1CCCc2ccccc21 | –
COc1ccc(-c2cc(=O)n(-c3nc4ccccc4[nH]3)[nH]2)cc1 | –
O=C(Cc1ccccc1)Nc1nc(-c2cccs2)cs1 | –
Cc1nnc(SC(=O)N2c3ccccc3Sc3ccccc32)s1 | 71.3
COc1ccc(CNC(=O)c2cc3c(C)nc4ccccc4c3o2)c(OC)c1 | 55.4
CCCc1cc(NCCN2CCOCC2)n2c(nc3ccccc32)c1C#N | –
Cc1ccc(-c2nsc3c(N4CCC(C(N)=O)CC4)ncnc23)cc1 | 56.7
CC1=C(C(N)=O)C(c2ccccc2)n2nc(-c3cccc(C)c3)nc2N1 (stereo unspecified) | –
CCOc1cccc(-c2nnc3sc(COc4ccc(Cl)cc4)nn23)c1 | –
O=C(Nc1ccc(CN2CCOCC2)cc1)c1cccc(F)c1 | –
O=S(=O)(c1ccc2c(c1)C(=NO)c1cc(S(=O)(=O)N3CCCCC3)ccc1-2)N1CCCCC1 | 66
CCN(CC)CCNC(=O)CCc1n[nH]c(=O)c2ccccc12 | –
SMILES | RORa inhibitor
Cc1nn(-c2ccccc2)c(Cl)c1C(=O)N1CCN(c2ncnc3c2cnn3-c2ccccc2)CC1 | –
CCCc1cc(=O)[nH]c(Nc2ccc(OC)c(Cl)c2)n1 | –
COc1ccc(S(=O)(=O)N(C)CC(=O)N2CCC(C)CC2)cc1Cl | –
Cc1cc(C)c(C)c(S(=O)(=O)NCc2cccnc2)c1C | –
Nc1c(Br)cc2oc(-c3ccccc3)nc2c1Br | –
CCOC(=O)Nc1ccc2c(c1)N(C(=O)N1CCN(C)CC1)c1ccccc1S2 | –
Cc1ccccc1-n1c(=O)cc(N2CCN(C(=O)c3ccco3)CC2)[nH]c1=O | –
CCOc1ccc(-n2nnc3c(=O)n(CC(=O)c4ccccc4)cnc32)cc1 | –
O=C(CN(Cc1ccc2c(c1)OCO2)C(=O)c1cnsn1)NC1CCCC1 | –
